Source: ChEMBL document CHEMBL2010783, “Do plant cyclotides have potential as immunosuppressant peptides?” (J Nat Prod, 2012)
Active and inactive are the calls of the source. No cut-off for these calls is given here.

What was measured:
Type in all cases: functional, cell-based
[1] = tested on: PBMC; assay: Antiproliferative activity against activated human PBMC assessed as decrease in cell division after 72 hrs by flow cytometric analysis
Procedure, shortened: (§1)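 PBMC from healthy adult donors, isolated on a density gradient and cultured in RPMI 1640 with 10% heat-inactivated FCS at 37 °C and 5% CO2. 10^5 cells were stimulated with anti-CD3 (OKT3) and anti-CD28 mAbs for 72 h with test agent or medium. Cells were labelled with CFSE (5 μM, 10 min, 37 °C) and cell division was read by flow cytometry. Three or four independent experiments, mean ± SEM.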

[2] = tested on: PBMC; assay: Induction of apoptosis in human activated PBMC at 1.8 to 14 uM by annexinV/propidium iodide staining-based flow cytometric analysis
Procedure, shortened: (§2)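 Donor PBMC (10^5) were activated with anti-CD3/CD28 mAbs for 72 h with test agent, medium or controls (camptothecin 30 μg/mL; Triton X-100 0.5%). Readouts were subG1 DNA content by flow cytometry, and annexin V-FITC then propidium iodide staining by flow cytometry. Gates: viable annexin−/PI−; apoptotic annexin+/PI− or +/+; necrotic annexin−/PI+. Three independent experiments, mean ± SEM.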

[3] = tested on: PBMC; assay: Induction of apoptosis in human activated PBMC assessed as necrosis at 14 uM by annexinV/propidium iodide staining-based flow cytometric analysis; procedure, shortened: as §2
[4] = tested on: PBMC; assay: Induction of apoptosis in human activated PBMC assessed as necrosis at 30 ug/ml by annexinV/propidium iodide staining-based flow cytometric analysis; procedure, shortened: as §2
[5] = tested on: PBMC; assay: Induction of apoptosis in human activated PBMC at 30 ug/ml by annexinV/propidium iodide staining-based flow cytometric analysis; procedure, shortened: as §2
[6] = tested on: PBMC; assay: Antiproliferative activity against activated human PBMC assessed as decrease in cell division at 30 ug/ml after 72 hrs by flow cytometric analysis; procedure, shortened: as §1
[7] = tested on: PBMC; assay: Induction of apoptosis in human activated PBMC assessed as internucleosomal DNA fragmentation at 1.6 uM by annexinV/propidium iodide staining-based flow cytometric analysis; procedure, shortened: as §2
[8] = tested on: PBMC; assay: Antiproliferative activity against activated human PBMC assessed as decrease in cell division at 1.6 uM after 72 hrs by flow cytometric analysis; procedure, shortened: as §1
[9] = tested on: PBMC; assay: Induction of apoptosis in human activated PBMC assessed as necrotic cells at 1.6 uM by annexinV/propidium iodide staining-based flow cytometric analysis; procedure, shortened: as §2

Structure (SMILES): CC(C)C[C@@H]1NC(=O)CNC(=O)[C@H](CC(N)=O)NC(=O)[C@H](CCCNC(=N)N)NC(=O)[C@H]([C@@H](C)O)NC(=O)[C@H](CS)NC(=O)[C@H](C(C)C)NC(=O)[C@@H]2CCCN2C(=O)[C@H](CCC(=O)O)NC(=O)[C@H](CO)NC(=O)[C@H](CS)NC(=O)[C@H]([C@@H](C)O)NC(=O)[C@H](CS)NC(=O)CNC(=O)[C@@H]2CCCN2C(=O)[C@H]([C@@H](C)O)NC(=O)[C@H](CC(N)=O)NC(=O)[C@H](CS)NC(=O)[C@H]([C@@H](C)O)NC(=O)CNC(=O)CNC(=O)[C@H](C(C)C)NC(=O)[C@H](CS)NC(=O)[C@H]([C@@H](C)O)NC(=O)[C@H](CCC(=O)O)NC(=O)CNC(=O)[C@H](CS)NC(=O)[C@H](C(C)C)NC(=O)[C@@H]2CCCN2C1=O
- Activity [1]: Dose-dependent effect
- Activity [2]: inactive
- Activity [3]: inactive

Structure (SMILES): CC(C)C[C@@H]1NC(=O)CNC(=O)[C@H](CC(N)=O)NC(=O)[C@H](CCCNC(=N)N)NC(=O)[C@H]([C@@H](C)O)NC(=O)[C@@H]2CSSC[C@@H]3NC(=O)[C@H]([C@@H](C)O)NC(=O)CNC(=O)CNC(=O)[C@H](C(C)C)NC(=O)[C@@H]4CSSC[C@H](NC(=O)[C@H]([C@@H](C)O)NC(=O)[C@H](CSSC[C@H](NC(=O)[C@H](C(C)C)NC(=O)[C@@H]5CCCN5C1=O)C(=O)NCC(=O)N[C@@H](CCC(=O)O)C(=O)N[C@@H]([C@@H](C)O)C(=O)N4)NC(=O)CNC(=O)[C@@H]1CCCN1C(=O)[C@H]([C@@H](C)O)NC(=O)[C@H](CC(N)=O)NC3=O)C(=O)N[C@@H](CO)C(=O)N[C@@H](Cc1c[nH]c3ccccc13)C(=O)N1CCC[C@H]1C(=O)N[C@@H](C(C)C)C(=O)N2 [KALATA B1]
- IC50 [1]: 3.9 µM

Structure (SMILES): CC[C@@]1(O)C(=O)OCc2c1cc1n(c2=O)Cc2cc3ccccc3nc2-1
- Activity [4]: Active
- Activity [5]: Active
- Activity [6]: Active

Structure (SMILES): CC[C@H](C)[C@H](NC(=O)CN)C(=O)NCC(=O)N[C@@H](C)C(=O)N[C@H](C(=O)N[C@@H](CC(C)C)C(=O)N[C@@H](CCCCN)C(=O)N[C@H](C(=O)N[C@@H](CC(C)C)C(=O)N[C@H](C(=O)N[C@H](C(=O)NCC(=O)N[C@@H](CC(C)C)C(=O)N1CCC[C@H]1C(=O)N[C@@H](C)C(=O)N[C@@H](CC(C)C)C(=O)N[C@H](C(=O)N[C@@H](CO)C(=O)N[C@@H](Cc1c[nH]c2ccccc12)C(=O)N[C@H](C(=O)N[C@@H](CCCCN)C(=O)N[C@@H](CCCNC(=N)N)C(=O)N[C@@H](CCCCN)C(=O)N[C@@H](CCCNC(=N)N)C(=O)N[C@@H](CCC(N)=O)C(=O)N[C@@H](CCC(N)=O)C(N)=O)[C@@H](C)CC)[C@@H](C)CC)[C@@H](C)O)[C@@H](C)O)C(C)C)C(C)C
- Activity [7]: Active
- Activity [8]: Active
- Activity [9]: Active
